Ten molecules from article PMC7906539 (Medicinal chemistry research : an international journal for …, 2020) can be followed below.

Data set [1] deals with His-mHtt and GST-CaM (CaM–mHtt interaction) (Homo sapiens, UniProt P0DP23+P42858). Put plainly: CaM/mHtt AlphaScreen binding assay. The note with it: for IC50: read-out: AlphaScreen CaM–mHtt, IC50, triplicate. The procedure, abridged: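 His-mHtt (10 nM) preincubated 30 min with test compound, then GST-CaM (10 nM) added for 60 min at room temperature. Ni-chelate acceptor (10 μg/mL) and glutathione donor beads (15 μg/mL) are added for 2 h, then Alpha counts are read. Final 300–0.002 μM, triplicate; % inhibition normalized to DMSO controls.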
For orientation: Alpha assays give light when donor and acceptor beads are brought close together.

Data set [2] concerns SH-SY5Y cells. Put plainly: Cytotoxicity assay. The format is cell-based. As to conditions: for Cytotoxicity (SH-SY5Y cells, 24 h): 24 h incubation, CellTiter-Glo. The method in brief:
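SH-SY5Y cells seeded at 6000/well in 1:1 EMEM/F12 with 10% FBS. Exposure 24 h at 37 °C, then CellTiter-Glo luminescence read. Percent cytotoxicity normalized to DMSO controls.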

Molecules are shown by their SMILES. A value given as a limit tells only on which side of the number the result lay.

His-mHtt and GST-CaM (CaM–mHtt interaction), sequence (P42858 whole entry, one chain of several): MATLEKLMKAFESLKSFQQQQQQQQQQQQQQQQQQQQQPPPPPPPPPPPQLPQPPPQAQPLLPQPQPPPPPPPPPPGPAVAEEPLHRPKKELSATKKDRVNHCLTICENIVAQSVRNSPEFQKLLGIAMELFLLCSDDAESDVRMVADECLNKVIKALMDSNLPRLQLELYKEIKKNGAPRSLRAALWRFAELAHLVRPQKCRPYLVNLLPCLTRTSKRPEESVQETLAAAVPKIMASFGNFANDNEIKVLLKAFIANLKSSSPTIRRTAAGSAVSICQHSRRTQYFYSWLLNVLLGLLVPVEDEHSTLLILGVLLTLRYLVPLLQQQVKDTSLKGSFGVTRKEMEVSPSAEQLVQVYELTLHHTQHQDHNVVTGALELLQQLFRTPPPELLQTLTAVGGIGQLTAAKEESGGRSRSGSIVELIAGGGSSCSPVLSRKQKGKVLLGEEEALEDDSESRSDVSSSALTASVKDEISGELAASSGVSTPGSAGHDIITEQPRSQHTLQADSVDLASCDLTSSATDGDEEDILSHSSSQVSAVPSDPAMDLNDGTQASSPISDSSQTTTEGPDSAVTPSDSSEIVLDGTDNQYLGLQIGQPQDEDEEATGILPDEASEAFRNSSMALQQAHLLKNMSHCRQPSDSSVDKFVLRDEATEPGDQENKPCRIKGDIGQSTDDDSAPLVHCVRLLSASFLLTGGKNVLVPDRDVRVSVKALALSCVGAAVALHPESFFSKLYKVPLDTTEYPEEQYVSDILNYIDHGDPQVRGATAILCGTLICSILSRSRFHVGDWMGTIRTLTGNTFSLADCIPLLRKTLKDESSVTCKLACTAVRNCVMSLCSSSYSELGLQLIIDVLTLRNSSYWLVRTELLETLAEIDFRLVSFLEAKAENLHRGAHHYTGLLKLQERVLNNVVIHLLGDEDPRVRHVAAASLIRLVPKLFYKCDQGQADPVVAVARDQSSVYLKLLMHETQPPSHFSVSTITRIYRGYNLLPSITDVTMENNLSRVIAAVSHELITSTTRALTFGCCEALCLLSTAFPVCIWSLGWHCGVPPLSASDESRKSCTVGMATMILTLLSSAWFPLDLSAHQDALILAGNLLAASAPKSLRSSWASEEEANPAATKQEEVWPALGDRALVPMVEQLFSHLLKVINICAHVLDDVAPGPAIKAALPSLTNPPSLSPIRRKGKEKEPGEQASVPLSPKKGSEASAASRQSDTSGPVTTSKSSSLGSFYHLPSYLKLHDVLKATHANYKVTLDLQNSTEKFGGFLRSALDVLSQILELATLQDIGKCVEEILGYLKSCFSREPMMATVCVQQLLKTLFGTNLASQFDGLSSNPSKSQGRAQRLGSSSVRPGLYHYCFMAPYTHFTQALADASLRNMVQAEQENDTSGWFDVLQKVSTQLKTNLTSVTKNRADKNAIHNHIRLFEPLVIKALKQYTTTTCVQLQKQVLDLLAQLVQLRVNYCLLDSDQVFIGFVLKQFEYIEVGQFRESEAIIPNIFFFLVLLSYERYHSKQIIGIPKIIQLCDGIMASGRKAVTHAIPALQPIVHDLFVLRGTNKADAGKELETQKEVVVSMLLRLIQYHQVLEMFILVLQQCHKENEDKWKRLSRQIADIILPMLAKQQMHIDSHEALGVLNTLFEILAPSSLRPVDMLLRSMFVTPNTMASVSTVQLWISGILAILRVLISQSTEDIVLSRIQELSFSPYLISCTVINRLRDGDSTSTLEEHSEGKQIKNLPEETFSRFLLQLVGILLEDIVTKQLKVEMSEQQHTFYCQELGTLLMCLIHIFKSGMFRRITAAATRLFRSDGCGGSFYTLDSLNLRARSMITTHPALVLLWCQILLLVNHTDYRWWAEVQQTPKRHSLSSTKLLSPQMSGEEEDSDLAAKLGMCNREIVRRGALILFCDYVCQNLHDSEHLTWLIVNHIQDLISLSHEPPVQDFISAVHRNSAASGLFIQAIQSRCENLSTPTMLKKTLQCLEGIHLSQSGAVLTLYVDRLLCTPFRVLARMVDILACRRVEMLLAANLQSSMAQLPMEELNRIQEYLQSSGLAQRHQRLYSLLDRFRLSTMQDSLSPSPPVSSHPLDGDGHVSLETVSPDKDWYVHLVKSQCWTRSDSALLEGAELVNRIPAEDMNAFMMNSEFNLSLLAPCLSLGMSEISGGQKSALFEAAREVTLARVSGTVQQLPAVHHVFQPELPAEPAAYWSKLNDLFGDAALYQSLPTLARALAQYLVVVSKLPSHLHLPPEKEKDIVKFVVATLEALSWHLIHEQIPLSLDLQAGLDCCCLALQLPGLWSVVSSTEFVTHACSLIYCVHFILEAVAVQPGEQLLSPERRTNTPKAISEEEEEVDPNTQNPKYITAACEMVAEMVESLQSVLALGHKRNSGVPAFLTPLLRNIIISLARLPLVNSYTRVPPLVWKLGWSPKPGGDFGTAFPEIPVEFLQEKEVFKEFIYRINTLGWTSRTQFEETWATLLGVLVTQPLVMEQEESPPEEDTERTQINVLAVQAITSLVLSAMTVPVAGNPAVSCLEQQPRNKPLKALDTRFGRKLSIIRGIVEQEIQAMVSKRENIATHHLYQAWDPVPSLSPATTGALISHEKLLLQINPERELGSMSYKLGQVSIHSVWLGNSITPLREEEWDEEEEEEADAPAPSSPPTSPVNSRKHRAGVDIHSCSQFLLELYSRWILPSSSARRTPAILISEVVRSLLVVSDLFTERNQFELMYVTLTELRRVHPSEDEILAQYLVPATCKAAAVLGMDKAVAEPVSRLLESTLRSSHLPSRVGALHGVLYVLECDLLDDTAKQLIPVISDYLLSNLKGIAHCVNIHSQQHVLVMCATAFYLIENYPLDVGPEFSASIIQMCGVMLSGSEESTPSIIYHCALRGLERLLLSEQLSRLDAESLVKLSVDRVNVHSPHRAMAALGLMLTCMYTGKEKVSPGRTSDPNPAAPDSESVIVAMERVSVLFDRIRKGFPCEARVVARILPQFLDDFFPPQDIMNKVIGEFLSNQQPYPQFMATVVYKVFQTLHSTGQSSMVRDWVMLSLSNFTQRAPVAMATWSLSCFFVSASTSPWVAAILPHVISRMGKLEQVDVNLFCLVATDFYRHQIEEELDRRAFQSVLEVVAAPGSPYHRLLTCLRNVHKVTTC

As for `C=C1CCN([C@H](CC(C)C)C(=O)NCc2ccc(Cl)c(C(F)(F)F)c2)S(=O)(=O)c2ccccc21` [Compound 10d, (R)-N-(4-Chloro-3-(trifluoromethyl)benzyl)-4-methyl-2-(5-methylene-1,1-dioxido-4,5-dihydrobenzo[f][1,2]thiazepin-2 (3H)-yl)pentanamide], the half-inhibitory concentration (IC50) – broadly, the concentration at which inhibition is half-maximal – in data set [1] was 1.8 µM. Further, in data set [2], the “Cytotoxicity (SH-SY5Y cells, 24 h)” value was above 300 µM.
In the case of `C=C1CCN([C@@H](CC(C)C)C(=O)NCc2ccc(Cl)c(Cl)c2)S(=O)(=O)c2ccccc21` [Compound 9a], in data set [1], the “Disruption of mHtt-CaM PPI (in words)” value is “retained activity” and the IC50 was determined as 1.03 µM. In data set [2], the “Toxicity to SH-SY5Y cells (in words)” value was “no measurable toxicity” and the “Cytotoxicity (SH-SY5Y cells, 24 h)” value is above 300 µM.
Consider `C=C1CCN([C@H](CC(C)C)C(=O)NCc2ccc(Cl)c(Cl)c2)S(=O)(=O)c2ccccc21` [Compound 10a, (R)-N-(3,4-Dichlorobenzyl)-4-methyl-2-(5-methylene-1,1-dioxido-4,5-dihydrobenzo[f][1,2]thiazepin-2(3H)-yl) pentanamide], for which the half-inhibitory concentration (IC50) in data set [1] came to 0.98 µM. Moreover, in data set [2], the “Cytotoxicity (SH-SY5Y cells, 24 h)” value was above 300 µM.
Take `CC(C)C[C@@H](C(=O)NCc1ccccc1)N1CCC(=O)c2ccccc2S1(=O)=O` [Compound 11b, (S)-N-Benzyl-2-(1,1-dioxido-5-oxo-4,5-dihydrobenzo[f][1,2]thiazepin-2(3H)-yl)-4-methylpentanamide]: the IC50 in data set [1] worked out at 14.6 µM. Besides, the “Cytotoxicity (SH-SY5Y cells, 24 h)” value in data set [2] was determined as 43.8 µM.
On the same counts, the results for `C=C1CCN([C@H](CC(C)C)C(=O)NCc2ccccc2)S(=O)(=O)c2ccccc21` [Compound 10b, (R)-N-Benzyl-4-methyl-2-(5-methylene-1,1-dioxido-4,5-dihydrobenzo[f][1,2]thiazepin-2(3H)-yl)pentanamide] are 12.7 µM and 87 ± 2 µM.
As for `C=C1CCN([C@H](CC(C)C)C(=O)NCc2ccc(C)cc2)S(=O)(=O)c2ccccc21` [Compound 10e, (R)-4-Methyl-N-(4-methylbenzyl)-2-(5-methylene-1,1-dioxido-4,5-dihydrobenzo[f][1,2]thiazepin-2(3H)-yl) pentanamide], the IC50 in data set [1] was determined as 15.1 µM. Further, the “Cytotoxicity (SH-SY5Y cells, 24 h)” value in data set [2] came out at 64 ± 2.5 µM.
On the same counts, the results for `CC(C)C[C@@H](C(=O)NCc1ccc(Cl)cc1)N1CCC(=O)c2ccccc2S1(=O)=O` [Compound 11c, (S)-N-(4-Chlorobenzyl)-2-(1,1-dioxido-5-oxo-4,5-dihydrobenzo[f][1,2]thiazepin-2(3H)-yl)-4-methylpentanamide] are 11.2 µM and 41.4 µM.
For `CC(C)C[C@@H](C(=O)NCc1ccc(Cl)c(Cl)c1)N1CCC(=O)c2ccccc2S1(=O)=O` [Compound 11a, (S) -N-(3,4-Dichlorobenzyl)-2-(1,1-dioxido-5-oxo-4,5-dihydrobenzo[f][1,2]thiazepin-2(3H)-yl)-4-methylpentanamide], the IC50 in data set [1] amounted to 2.14 µM. Further, the “Cytotoxicity (SH-SY5Y cells, 24 h)” value in data set [2] is 39.8 µM.
Consider `C=C1CCN([C@@H](CC(C)C)C(=O)NCc2ccc(OC)cc2)S(=O)(=O)c2ccccc21` [Compound 9f, (S)-N-(4-Methoxybenzyl)-4-methyl-2-(5-methylene-1,1-dioxido-4,5-dihydrobenzo[f][1,2]thiazepin-2(3H)-yl) pentanamide], for which, in data set [1], the “Disruption of mHtt-CaM PPI (in words)” value is recorded as “lost all mHtt-CaM disruption activity” and the IC50 is above 300 µM. In addition, in data set [2], the “Cytotoxicity (SH-SY5Y cells, 24 h)” value is above 300 µM.
Take `C=C1CCN([C@H](CC(C)C)C(=O)NCC2CCCCC2)S(=O)(=O)c2ccccc21` [Compound 10g, (R)-N-(Cyclohexylmethyl)-4-methyl-2-(5-methylene-1,1-dioxido-4,5-dihydrobenzo[f][1,2]thiazepin-2(3H)-yl) pentanamide]: the 50% inhibitory concentration (IC50) in data set [1] was 12.2 µM. Moreover, the “Cytotoxicity (SH-SY5Y cells, 24 h)” value in data set [2] came to 99 ± 4 µM.
